The species entered for test [1] is Rattus norvegicus. The test can be described thus: Hypoglycemic activity in blood glucose at 2 hr (positive control) in the 18-h fasted normal rat. Format: functional. Put shortly:
(§1)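 Sprague-Dawley-derived rats (120–130 g), fasted 18 h, in groups of four. Each got 0.5 mL by stomach tube of test compound (100 mg/kg), tolbutamide (25 mg/kg) or vehicle (carboxymethylcellulose/Polysorbate 80/NaCl/benzyl alcohol in water). Then 1.0 mL 12.5% glucose in 0.9% saline was given s.c. Barbiturate anesthesia at 110 min; vena cava blood drawn 9 min later.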

Test [2] concerns Rattus norvegicus. As to the kind of experiment: Hypoglycemic activity in blood glucose at 2 hr (treated) in the 18-h fasted normal rat at a dose of 100 mg/kg. Format: functional. Put shortly:
as §1

In test [3] the test system is Rattus norvegicus. As to the kind of experiment: Hypoglycemic activity in the 18-h fasted normal rat with respect to 1-butyl-3-(p-tolylsulphonyl)urea; inactive at 100 mg/kg at the second stage of testing. Details: dose 100 mg/kg. Type of test: functional, organism-based. The method, boiled down: (§2)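 In 18-h fasted rats (oral dosing, s.c. glucose load), activity was first confirmed, then compounds were retested at half-dose intervals alongside the positive control. Potency relative to tolbutamide came from a parallel line assay.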

The species entered for test [4] is Rattus norvegicus. The test can be described thus: Hypoglycemic activity in the 18-h fasted normal rat with respect to 1-butyl-3-(p-tolylsulphonyl)urea. Type of test: functional. Put shortly:
as §2

The species entered for test [5] is Rattus norvegicus. As to the kind of experiment: Hypoglycemic activity in blood glucose at 2 hr (positive control) in the fasted-refed rat. Type of test: functional. Put shortly: (§3)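 Fasted-refed model: rats fasted 18 h, then given 2 mL liquid diet by stomach tube, otherwise handled as in the fasted-rat test. Blood glucose % change read at 2 h.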
For test [6], the species on record is Rattus norvegicus. The test can be described thus: Hypoglycemic activity in blood glucose at 2 hr (treated) in the fasted-refed rat. Format: functional. The method, boiled down: as §3

The source made the active and inactive calls. The calls are words filed in the database; no cut-off is given here.

Consider `CC(C)(C)Cc1ccnc(O)c1C(=O)O`, for which the Change was -34% in test [1] and -9% in test [2]. The Relative potency result in test [3] is “inactive”.
On to `CC(C)(C)Cc1ccc(C(=O)[O-])c(O)n1.[Na+]`, for which the Change was -26% in test [1] and -56% in test [2]. In addition, the Relative potency in test [4] is 7.9.
For the molecule `CCC(C)(C)c1ccc(C(=O)O)c(O)n1`, the Change was -32% in test [1] and -67% in test [2]. This molecule also had a Relative potency in test [4] of 0.9.
The corresponding values for `CC(C)(C)Cc1ccc(-c2nn[nH]n2)c(O)n1` are -34%, -37% and 1.6.
The corresponding values for `CCC(C)(C)Cc1ccc(C(=O)O)c(O)n1` are -38%, -54% and 3.8.
For `CC(C)Cc1ccc(C(=O)O)c(=O)n1C` the same measures were -22%, -36% and 0.6.
Turning to `CC(C)(C)CC1=NC(=O)CC=C1`, the Change in test [1] is listed as -36%; in test [2] it was -1%. For the same molecule, the Relative potency entry in test [3] was “inactive”.
For `CCCCCCC(C)(C)Cc1ccc(C(=O)O)c(O)n1` the same measures were -37%, 8% and “inactive”.
The corresponding values for `CC(C)CCc1ccc(C(=O)O)c(O)n1` are -28%, -4% and “inactive”.
As to `CC(C)(C)Cc1ccc(CC(=O)O)c(O)n1`, the Change in test [1] and in test [2] was -25% in each case. In test [4], this molecule displayed a Relative potency of 0.25.
In the case of `CC(C)c1ccc(C(=O)O)c(O)n1`, the results for the Change in test [1] and in test [2] were -26% and -23%, respectively. The Relative potency result in test [3] is “inactive”.
Take `O=C(O)c1ccc[nH]c1=O`: the Change is reported as -33% in test [1], -55% in test [5], -26% in test [2] and -4% in test [6]. In test [4], this molecule came in with a Relative potency of 0.25.
On to `CC(C)(C)c1ccc(C(=O)O)c(O)n1`, for which the Change in test [1] is -39%; in test [5], -40%; in test [2], -69%; in test [6], -58%. The same molecule yielded a Relative potency in test [4] of 1.
The corresponding values for `CC(C)Cc1ccc(C(=O)O)c(O)n1` are -34%, -48%, -61%, -54% and 1.
As to `Cc1ccc(C(=O)O)c(O)n1`, the Change in test [1] is -34%; in test [2], 1%. Besides, the Relative potency entry in test [3] was “inactive”.
For `CC(C)(C)Cc1ccc(C(N)=O)c(O)n1` the same measures were -25%, 30% and “inactive”.
On to `CC(C)(C)Cc1ccc(C(=O)O)c(O)n1`, for which the Change in test [1] is reported as -39%; in test [5], -40%; in test [2], -59%; in test [6], -60%. The same molecule showed a Relative potency in test [4] of 13.
Take `CC(C)(C)Cc1ccc(CO)c(O)n1`: the Change is on record as -26% in test [1] and -40% in test [2]. Also, the Relative potency in test [4] is on record as 5.3.
`Cn1c(CC(C)(C)C)ccc(C(=O)O)c1=O`: the Change is given as -34% in test [1] and -3% in test [2]. In test [3], the Relative potency entry is “inactive”.
For `CCCCCc1ccc(C(=O)O)c(O)n1` the same measures were -25%, -2% and “inactive”.
Turning to `CC(C)(C)Cc1ccc(C=O)c(O)n1`, the Change in test [1] and in test [2] was -47% throughout. Further, the Relative potency in test [4] was determined as 5.9.
Consider `CCOC(=O)c1ccc(CC(C)(C)C)nc1O`, for which the Change in test [1] was -42%; in test [2] it was -54%. For the same molecule, the Relative potency in test [4] is listed as 7.4.
As to `CCCCCCC(C)(C)c1ccc(C(=O)O)c(O)n1`, the Change in test [1] is listed as -37%; in test [2] it was 5%. Further, the Relative potency result in test [3] was “inactive”.
The corresponding values for `O=C(O)c1ccc(CC2CCC2)nc1O` are -37%, -14% and “inactive”.
For `CC(C)(C)Cc1ccc(C(=O)O)cn1` the same measures were -31%, -4% and “inactive”.

Source of the values: ChEMBL document CHEMBL1122864, “1,2-Dihydro-2-oxo-6-(2,2-dimethylpropyl)-3-pyridinecarboxylic acid, analogues, and derivatives. A new class of oral hypoglycemic agents” (1985).
